The full list was thinned out, with hits kept by preference.
XBP1 UPR activ – activators of adaptive XBP1 UPR arm, primary screen, cell-based, CHO-XBP1 luciferase reporter, luminescence, uHTS; activation, % at 20 µM; IRE1-XBP1 UPR activation; percent of tunicamycin response, DMSO as zero; actives 0.33% (n = 330,000); AID 463104, 2010;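 active means versus positive control, 20 µM dose yields 30% or more activation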
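Material: CHO-XBP1 cells stably carrying IRE1-XBP1-driven luciferase reporter | Medium: F12 with 10% serum | Compound dosing: 20 µM single concentration, DMSO 1% | Incubation: Overnight seeding at 37 °C, 6 h compound treatment at 37 °C | Detection: Steady-Glo luminescence read | Read-out basis: % activation of reporter signal versus tunicamycin and DMSO controls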
CHOP inhibitor – inhibitors of CHOP promoter induction, primary screen, cell-based, unfolded protein response, luciferase reporter | CHO-K1 CHOP-promoter luciferase, tunicamycin-induced, 15-18 h | inhibition, % at 10 µM | actives 3.8% (n = 220,000) | AID 2732, 2010;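 active means compounds that reduced the stress-induced luciferase reporter signal by more than about 70% of percent inhibition, limit read from the data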
UPR CHOP act – activators of apoptotic CHOP UPR arm, primary screen, cell-based, CHO-CHOP luciferase reporter, luminescence, uHTS; UPR activation; percent of tunicamycin response over DMSO baseline; activation, % at 10 µM; actives 0.34% (n = 330,000); AID 449763, 2010;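 active means at 10 µM dose, activation of 40% or more, normalized to positive control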
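System: CHO-CHOP luciferase reporter cell line; amount: 500 cells/well; buffer or medium: F12 medium containing 10% fetal bovine serum; incubation: 6 h compound exposure at 37 °C after overnight seeding; measured by: luciferase luminescence after 10 min with Steady-Glo reagent; evaluation: % reporter activation, DMSO baseline versus tunicamycin full activation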
GAA850 FXN act – FXN promoter activators, primary screen, cell-based, luciferase luminescence, HEK293 lucGAA850; actives 0.56% (n = 360,000); activation, % at 6 µM; HEK293 lucGAA850 FXN promoter luciferase reporter, 24 h; percent of 10 µM SAHA response;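 active means activation above the average of all compounds screened plus 3 SD, cutoff fixed separately per campaign, cut at about 7.5% in these data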
CHOP confirm – retest of CHOP induction inhibitors, confirmation, cell-based; shares compounds with CHOP inhibitor; CHO-CHOP promoter luciferase reporter, tunicamycin-induced, luminescence; inhibition, % at 10 µM; actives 45% (n = 2,100);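 active means mean of three repeat readings of reporter signal inhibition above a set limit, cut at about 70% in these data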
Large screens that a line does not name were inactive (follow-up assays come after a bar, where shown).

O=C(Nc1ccc(F)cc1)N1CCn2c(nc3ccccc32)C1	CHOP inhibitor 98 | CHOP confirm inactive
O=C(Nc1ccccc1)C1=C(c2ccccc2)S(=O)(=O)CCS1(=O)=O	CHOP inhibitor 108.3 (no result: XBP1 UPR activ, UPR CHOP act) | CHOP confirm 109.8
CCC(CC)c1nnc(NC(=O)c2c(C)nn(Cc3ccccc3Cl)c2C)s1	CHOP inhibitor 105.0 | CHOP confirm 89.9
Cc1ccc(-n2c(=O)c3ccc(C(=O)NCc4ccco4)cc3n(Cc3ccccc3C#N)c2=O)cc1	none
CC(C)(C)c1nnc(N/N=C/c2cc(Br)ccc2O)n(N)c1=O	CHOP inhibitor 106.5 (no result: XBP1 UPR activ, UPR CHOP act) | CHOP confirm 117.5
Cc1ccc(S(=O)(=O)Nc2ccc(Cl)cc2)cc1NC(=O)c1cc2c(s1)CCCC2	CHOP inhibitor 104 | CHOP confirm inactive
CCOC(=O)N1CCC2(CC1)CC(=O)c1c(ccc3oc(C(=O)O)c(C)c13)O2	none
Oc1ccc(N=Nc2n[nH]c(-c3ccccc3)n2)cc1	none
C#Cc1ccc(NC(=O)C2(C)CCN2C(=O)CC(c2ccccc2)c2ccccc2)cc1 (configuration not stated)	none (no result: XBP1 UPR activ, CHOP inhibitor, UPR CHOP act)
Cc1cc(C)c2nc(C(F)(F)F)c(C#N)c(N)c2c1	CHOP inhibitor 106 | CHOP confirm 116
Cc1noc(C)c1C(=O)Nc1sc2c(c1C(N)=O)CCC2	none
COc1cc(CNCc2ccccn2)ccc1OCc1ccc(Cl)cc1Cl	CHOP inhibitor 98 | CHOP confirm 106
Cc1cccc(Oc2cc(NC(=O)Cn3cnc([N+](=O)[O-])n3)cc([N+](=O)[O-])c2)c1	CHOP inhibitor 103 (no result: XBP1 UPR activ, UPR CHOP act) | CHOP confirm inactive
Fc1cccc(-c2nnn3c2nc(Cl)c2ccccc23)c1	CHOP inhibitor 103 (no result: XBP1 UPR activ, UPR CHOP act) | CHOP confirm 127
CCOc1cccc(CNc2ccc(O)cc2)c1OCc1ccc(Cl)cc1	CHOP inhibitor 109 | CHOP confirm inactive
CC1CCC(NC(=O)C2CCC(CNS(=O)(=O)c3ccccc3)CC2)CC1 (configuration not stated)	none (no result: CHOP inhibitor)
Cc1cccc(/C=N\NC(=O)c2ccc(Cl)cc2)c1O	CHOP inhibitor 98.0 | CHOP confirm inactive
CCOC(=O)c1c(N2C(=O)C=CC2=O)sc(C)c1C	CHOP inhibitor 109 | CHOP confirm inactive
Cc1ccc(-c2nc(=S)c3c(n2Cc2ccco2)CCCC3)cc1	none (no result: XBP1 UPR activ, UPR CHOP act)
Cc1ccc(C(=O)/C=C\C(=O)c2ccc(C)cc2)cc1	CHOP inhibitor 102 (no result: XBP1 UPR activ, UPR CHOP act) | CHOP confirm inactive
CCCn1c(/N=C/c2c[nH]c3ccccc23)nc2ccccc21	CHOP inhibitor 104.6 | CHOP confirm inactive
O=C(CSc1nnc(-c2ccc(Br)cc2)o1)Nc1cccc(C(=O)O)c1	none (no result: CHOP inhibitor)
O=C(Nc1ccc2oc(=O)ccc2c1)c1ccc(-c2cccc(Cl)c2)o1	CHOP inhibitor 100 | CHOP confirm inactive
CCCn1c(=O)c(C(=O)NNS(=O)(=O)c2ccc(Cl)cc2)c(O)c2ccccc21	CHOP inhibitor 106.9 | CHOP confirm inactive
COc1ccc(NC(=O)CC2C(=O)N(c3ccc(F)cc3)C(=S)N2NC(=O)c2ccc(Cl)cc2)cc1 (configuration not stated)	CHOP inhibitor 106 | CHOP confirm inactive
C[C@H](CO)N1C[C@H](C)[C@H](CN(C)S(=O)(=O)c2ccccc2F)OCc2cnnn2CCCC1=O	none (no result: XBP1 UPR activ, CHOP inhibitor, UPR CHOP act)
COCCNC(=O)C1CCCN(C(=O)c2ccc3c(c2)C(C)(C)CCC3(C)C)CC1 (configuration not stated)	none (no result: XBP1 UPR activ, CHOP inhibitor, UPR CHOP act)
COc1ccc(C(C)(O)c2nc(-c3ccc(F)cc3OC)cs2)cc1 (configuration not stated)	none (no result: XBP1 UPR activ, CHOP inhibitor, UPR CHOP act)
COc1ccc(C(C[N+](=O)[O-])C2(c3ccc(OC)c(OC)c3)C(=O)c3ccccc3C2=O)cc1 (configuration not stated)	CHOP inhibitor 104 (no result: XBP1 UPR activ, UPR CHOP act) | CHOP confirm inactive
CNC(=O)c1ccccc1NC(=O)c1c(O)c2c([nH]c1=O)CCCC2	none
O=C(C1=C(c2ccccc2)C(=O)c2ccccc2C1=O)c1ccccc1	CHOP inhibitor 104 (no result: XBP1 UPR activ, UPR CHOP act) | CHOP confirm 112
CC1(Cc2ccc(OC(F)(F)F)cc2)C(=O)Nc2c(Cl)ccc(Cl)c21 (configuration not stated)	none (no result: XBP1 UPR activ, CHOP inhibitor, UPR CHOP act)
CCCc1nc2c(C)cc(C)cc2c(N)c1CC	none
COc1ccc(Cc2nc3ccccc3n2CC(=O)N/N=C/c2ccc(C)cc2O)cc1OC	CHOP inhibitor 104.2 | CHOP confirm 103.3
Cc1cccc(C)c1NC(=O)COc1ccccc1C(=O)Nc1ccc(Br)cn1	CHOP inhibitor 106.3 | CHOP confirm 101.5
ClCc1csc(-c2ccc(Cl)cc2)n1	none
CCc1nc2ccc(C(=O)N(C)CCN(C)C)cn2c1N(CC)C(=O)NCCc1ccccc1	none (no result: XBP1 UPR activ, CHOP inhibitor, UPR CHOP act)
CC(=O)Nc1ccc(-c2ccnc3c2CC(C)(C(=O)NCc2ccc(N4CCN(C)CC4)cc2)O3)cc1 (configuration not stated)	none (no result: XBP1 UPR activ, CHOP inhibitor, UPR CHOP act)
O=[N+]([O-])c1ccc(O)c(/C=N/Nc2ccccc2Cl)c1	CHOP inhibitor 96 | CHOP confirm 125
CCCc1nn(-c2ccccc2)c2c1C(c1cccs1)C(C#N)=C(N)O2 (configuration not stated)	CHOP inhibitor 107.7 | CHOP confirm inactive
O=C(Nc1ccc(F)c(Cl)c1)c1cc(C2CCCN(C(=O)CCc3ccccc3)C2)on1 (configuration not stated)	none (no result: XBP1 UPR activ, CHOP inhibitor, UPR CHOP act)
CCCCC1=CC2=C(c3ccco3)C(=O)C(C)(OC(=O)c3ccc(OC)cc3)C(=O)C2=CN1Cc1ccc2c(c1)OCO2 (configuration not stated)	CHOP inhibitor 102 | CHOP confirm inactive
CN=c1scc(-c2cccs2)n1/N=C/c1ccc(O)c(O)c1O	none
CCCCn1c(-c2nonc2N)nc2ccccc21	CHOP inhibitor 100.1 | CHOP confirm inactive
Cc1cc(N/N=C/c2ccc(O)cc2O)nc(-c2ccccc2O)n1	CHOP inhibitor 101.2 (no result: XBP1 UPR activ, UPR CHOP act) | CHOP confirm inactive
Cc1ccc2[nH]c(=O)c3cc(C(=O)N(CCCOC(C)C)Cc4ccco4)sc3c2c1	none
CCOc1ccc(Cl)cc1-c1cc(C(=O)NCc2cc(C(F)(F)F)cc(C(F)(F)F)c2)[nH]n1	none (no result: XBP1 UPR activ, CHOP inhibitor, UPR CHOP act)
Cc1ccc(Sc2ccc(NC(=O)c3ccc(S(C)(=O)=O)cc3Cl)cc2)cc1	CHOP inhibitor 98 | CHOP confirm inactive
Cc1occc1C(=O)Nc1sc2c(c1C(N)=O)CCCCC2	CHOP inhibitor 96 | CHOP confirm inactive
C[C@H](CO)N1C[C@H](C)[C@@H](CN(C)C(=O)c2ccccc2)OCc2cnnn2CCCC1=O	none (no result: XBP1 UPR activ, CHOP inhibitor, UPR CHOP act)
O=C(NCC1CCCO1)c1ccc2c(=O)n(Cc3cccc(Br)c3)c(=S)[nH]c2c1 (configuration not stated)	CHOP inhibitor 107 | CHOP confirm inactive
CC(C)=CCc1c(O)ccc(C(=O)Cc2ccccc2)c1O	CHOP inhibitor 106 | CHOP confirm inactive
CC1(c2ccccc2)CC(C)(C)N2C(=O)/C(=C3\SC(=S)NC3=O)c3cccc1c32 (configuration not stated)	CHOP inhibitor 97 (no result: XBP1 UPR activ, UPR CHOP act) | CHOP confirm 82
O=C(N/N=C/c1cccc([N+](=O)[O-])c1)c1cccc2cc[nH]c12	CHOP inhibitor 101 | CHOP confirm inactive

High-throughput results from PubChem BioAssay.
